Our source for the Ki and inhibition of growth values is ChEMBL document CHEMBL3045880, “Design and syntheses of novel N-(benzothiazol-5-yl)-4,5,6,7-tetrahydro-1H-isoindole-1,3(2H)-dione and N-(benzothiazol-5-yl)isoindoline-1,3-dione as potent protoporphyrinogen oxidase inhibitors” (J Agric Food Chem, 2011).

The target in assay [1] is T1, Protoporphyrinogen oxidase (Homo sapiens) (UniProt P50336).
T1 sequence (whole entry): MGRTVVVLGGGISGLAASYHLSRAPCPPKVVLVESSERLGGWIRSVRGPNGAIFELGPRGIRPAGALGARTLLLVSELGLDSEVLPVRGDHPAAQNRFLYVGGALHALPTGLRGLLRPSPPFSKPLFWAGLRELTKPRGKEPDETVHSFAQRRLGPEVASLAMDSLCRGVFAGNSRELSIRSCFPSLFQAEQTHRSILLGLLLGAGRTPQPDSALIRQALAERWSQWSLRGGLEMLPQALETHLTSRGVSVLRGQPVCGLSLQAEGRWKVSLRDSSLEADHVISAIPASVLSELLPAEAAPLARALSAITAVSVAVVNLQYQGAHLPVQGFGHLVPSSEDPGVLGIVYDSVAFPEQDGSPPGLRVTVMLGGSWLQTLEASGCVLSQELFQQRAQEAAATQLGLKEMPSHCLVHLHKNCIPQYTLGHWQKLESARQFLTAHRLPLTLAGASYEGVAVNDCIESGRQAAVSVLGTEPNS
Briefly: Inhibition of Homo sapiens (human) recombinant protoporphyrinogen oxidase by fluorescence detection.

Assay [2] has as its system Echinochloa crus-galli. The assay is described as follows: Herbicidal activity against Echinochloa crus-galli (barnyard grass) assessed as growth inhibition at 150 g/ha postemergence treatment measured after 15 days by Greenhouse test. To be noted: post-emergence, 360 h, read-out: GI. It is filed as functional. The procedure, abridged: (§1)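 Test compounds were made up as 100 g/L emulsifiable concentrates (DMF solvent, Tween-80 emulsifier) and diluted with water. About 20 seeds were sown 1–3 cm deep in clay soil (pH 6.5, 1.6% organic matter) in 9.5 cm pots, kept at 15–30 °C and 50% RH. Postemergence spray was applied to dicots at the 2-leaf stage and monocots at the 1-leaf stage. Controls were untreated and solvent-treated. Injury was scored visually at 15 days, with three replicates.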

In assay [3] the test system is Amaranthus retroflexus. The assay is described as follows: Herbicidal activity against Amaranthus retroflexus assessed as growth inhibition at 150 g/ha postemergence treatment measured after 15 days by Greenhouse test. It is filed as functional. To be noted: post-emergence, 360 h, read-out: GI. The method, boiled down:
as §1

Assay [4] concerns Brassica juncea. The assay is described as follows: Herbicidal activity against Brassica juncea assessed as growth inhibition at 150 g/ha postemergence treatment measured after 15 days by Greenhouse test. To be noted: post-emergence, 360 h, read-out: GI. It is filed as functional. The method, boiled down:
as §1

Assay [5] deals with Setaria faberi. Briefly: Herbicidal activity against Setaria faberi (Giant Foxtail) assessed as growth inhibition at 150 g/ha postemergence treatment measured after 15 days by Greenhouse test. It counts as functional. To be noted: post-emergence, 360 h, read-out: GI. The method, boiled down: as §1
Assay [6] has as its system Digitaria sanguinalis. The assay is described as follows: Herbicidal activity against Digitaria sanguinalis (hairy crabgrass) assessed as growth inhibition at 150 g/ha postemergence treatment measured after 15 days by Greenhouse test. To be noted: post-emergence, 360 h, read-out: GI. It counts as functional. The procedure, abridged: as §1
The subject of assay [7] is Eclipta prostrata. The assay is described as follows: Herbicidal activity against Eclipta prostrata assessed as growth inhibition at 150 g/ha postemergence treatment measured after 15 days by Greenhouse test. It counts as functional. To be noted: post-emergence, 360 h, read-out: GI. The procedure, abridged: as §1
Assay [8] concerns Abutilon theophrasti. The assay is described as follows: Herbicidal activity against Abutilon theophrasti (velvetleaf) assessed as growth inhibition at 150 g/ha postemergence treatment measured after 15 days by Greenhouse test. It counts as functional. To be noted: post-emergence, 360 h, read-out: GI. The method, boiled down:
as §1

For `COC(=O)Sc1nc2cc(N3C(=O)C4=C(CCCC4)C3=O)c(F)cc2s1`, the Ki (in general, the equilibrium dissociation constant of an inhibitor or competing ligand from its target) in assay [1] came to 0.08 µM. Moreover, the inhibition of growth at 150 g/ha was less than 50% in assay [2]; 80% in assay [3]; 80% in assay [4]; less than 50% in assay [5]; less than 50% in assay [6]; 80% in assay [7].

With `COC(=O)CSc1nc2cc(N3C(=O)C4=C(CCCC4)C3=O)c(Cl)cc2s1`, the Ki in assay [1] stood at 3.92 µM. For the same molecule, the inhibition of growth at 150 g/ha in assay [2] is less than 50%; in assay [3] it was 60%; in assay [4] it was less than 50%; in assay [5], less than 50%; in assay [6], less than 50%; in assay [7], 60%.

Take `CCCOC(=O)CSc1nc2cc(N3C(=O)c4ccccc4C3=O)c(F)cc2s1`: the inhibition of growth at 150 g/ha in assay [8] was 80%; in assay [2], less than 50%; in assay [3] it was 80%; in assay [5], 50%; in assay [6], less than 50%. Also, in assay [1], the Ki amounted to 1.24 µM.

With `CCOC(=O)CCSc1nc2cc(N3C(=O)C4=C(CCCC4)C3=O)c(Cl)cc2s1`, the Ki in assay [1] turned out to be 0.32 µM. Besides, the inhibition of growth at 150 g/ha in assay [2] is less than 50%; in assay [3], 60%; in assay [4], 60%; in assay [5], less than 50%; in assay [6], less than 50%; in assay [7], 60%.

As to `CC(C)OC(=O)CSc1nc2cc(N3C(=O)c4ccccc4C3=O)c(F)cc2s1`, the inhibition of growth at 150 g/ha in assay [8] was 80%; in assay [2], less than 50%; in assay [3] it was 80%; in assay [5] it was less than 50%; in assay [6], less than 50%; in assay [7], 60%. The Ki in assay [1] was 1.5 µM.

As for `CCOC(=O)CCSc1nc2cc(N3C(=O)c4ccccc4C3=O)c(F)cc2s1`, in assay [1], the Ki came out at 5.52 µM.

Turning to `CCOC(=O)CCSc1nc2cc(N3C(=O)C4=C(CCCC4)C3=O)c(F)cc2s1`, the Ki in assay [1] is 0.11 µM. Moreover, the inhibition of growth at 150 g/ha was 50% in assay [2]; 80% in assay [3]; 80% in assay [4]; less than 50% in assay [5]; 50% in assay [6]; 80% in assay [7].

Regarding `COC(=O)CSc1nc2cc(N3C(=O)c4ccccc4C3=O)c(F)cc2s1`, the Ki in assay [1] is 2.25 µM.

Regarding `CCOC(=O)CSc1nc2cc(N3C(=O)C4=C(CCCC4)C3=O)c(F)cc2s1`, the Ki in assay [1] was found to be 0.25 µM. The inhibition of growth at 150 g/ha in assay [2] was 60%; in assay [3] it was 80%; in assay [4], less than 50%; in assay [5], 60%; in assay [6] it was 60%; in assay [7], 50%.

Turning to `CCOC(=O)CCCSc1nc2cc(N3C(=O)C4=C(CCCC4)C3=O)c(Cl)cc2s1`, the Ki in assay [1] was determined as 0.75 µM. Further, the inhibition of growth at 150 g/ha in assay [2] was less than 50%; in assay [3], 80%; in assay [4], less than 50%; in assay [5] it was less than 50%; in assay [6], less than 50%; in assay [7], 60%.

As to `CCOC(=O)C(C)Sc1nc2cc(N3C(=O)C4=C(CCCC4)C3=O)c(Cl)cc2s1` (stereo not given), in assay [1], the inhibition constant Ki amounted to 0.8 µM. Also, the inhibition of growth at 150 g/ha in assay [2] is less than 50%; in assay [3], 60%; in assay [4] it was less than 50%; in assay [5] it was less than 50%; in assay [6] it was less than 50%; in assay [7] it was 60%.

In the case of `CCOC(=O)C(C)(C)Sc1nc2cc(N3C(=O)C4=C(CCCC4)C3=O)c(Cl)cc2s1`, the inhibitory constant (Ki) in assay [1] stood at 1.66 µM. Besides, the inhibition of growth at 150 g/ha is less than 50% in assay [2]; 80% in assay [3]; less than 50% in assay [4]; less than 50% in assay [5]; less than 50% in assay [6]; 60% in assay [7].

With `CCOC(=O)C(C)Sc1nc2cc(N3C(=O)c4ccccc4C3=O)c(Cl)cc2s1` (stereo not given), the Ki in assay [1] was found to be 85.9 µM.

Consider `CC(C)OC(=O)CSc1nc2cc(N3C(=O)C4=C(CCCC4)C3=O)c(F)cc2s1`, for which, in assay [1], the Ki amounted to 0.21 µM. Besides, the inhibition of growth at 150 g/ha amounted to 60% in assay [2]; 80% in assay [3]; 60% in assay [4]; 50% in assay [5]; 60% in assay [6]; 80% in assay [7].

For the molecule `CCOC(=O)CSc1nc2cc(N3C(=O)C4=C(CCCC4)C3=O)c(Cl)cc2s1`, in assay [1], the inhibitory constant (Ki) was 1.66 µM. Further, the inhibition of growth at 150 g/ha in assay [2] was less than 50%; in assay [3], 80%; in assay [4], less than 50%; in assay [5] it was less than 50%; in assay [6] it was less than 50%; in assay [7], 60%.

For `CCOC(=O)Sc1nc2cc(N3C(=O)c4ccccc4C3=O)c(F)cc2s1`, the inhibition of growth at 150 g/ha was 80% in assay [8]; less than 50% in assay [2]; 80% in assay [3]; less than 50% in assay [5]; less than 50% in assay [6]; 80% in assay [7]. The Ki in assay [1] was 0.51 µM.

`COC(=O)Sc1nc2cc(N3C(=O)C4=C(CCCC4)C3=O)c(Cl)cc2s1`: the Ki in assay [1] came to 0.52 µM. Besides, the inhibition of growth at 150 g/ha in assay [2] was less than 50%; in assay [3], 60%; in assay [4], less than 50%; in assay [5], less than 50%; in assay [6], less than 50%; in assay [7], 60%.

For `CCOC(=O)C(C)Sc1nc2cc(N3C(=O)c4ccccc4C3=O)c(F)cc2s1` (stereo not given), the Ki in assay [1] was 132 µM.

On to `CCOC(=O)Sc1nc2cc(N3C(=O)C4=C(CCCC4)C3=O)c(Cl)cc2s1`, for which, in assay [1], the Ki amounted to 0.47 µM. Further, the inhibition of growth at 150 g/ha in assay [2] was less than 50%; in assay [3], 50%; in assay [4], less than 50%; in assay [5] it was less than 50%; in assay [6], less than 50%; in assay [7] it was 50%.

`CC(C)(C)OC(=O)CSc1nc2cc(N3C(=O)C4=C(CCCC4)C3=O)c(F)cc2s1`: the Ki in assay [1] came out at 0.18 µM. Also, the inhibition of growth at 150 g/ha in assay [2] was less than 50%; in assay [3] it was 80%; in assay [4] it was 80%; in assay [5], less than 50%; in assay [6] it was 60%; in assay [7] it was 80%.

For the molecule `CCOC(=O)CCSc1nc2cc(N3C(=O)c4ccccc4C3=O)c(Cl)cc2s1`, in assay [1], the Ki turned out to be 3.76 µM.

On to `CCCOC(=O)CSc1nc2cc(N3C(=O)C4=C(CCCC4)C3=O)c(F)cc2s1`, for which, in assay [1], the Ki worked out at 0.28 µM. In addition, the inhibition of growth at 150 g/ha in assay [2] is 60%; in assay [3], 80%; in assay [4] it was 60%; in assay [5], less than 50%; in assay [6] it was 60%; in assay [7], 80%.

As to `CCOC(=O)C(C)Sc1nc2cc(N3C(=O)C4=C(CCCC4)C3=O)c(F)cc2s1` (stereo not given), the Ki in assay [1] is 0.29 µM. The inhibition of growth at 150 g/ha in assay [2] amounted to 60%; in assay [3], 80%; in assay [4] it was 80%; in assay [5], 60%; in assay [6], 60%; in assay [7], 80%.
